From ChEMBL document CHEMBL4257471, “Orthoester functionalized N-guanidino derivatives of 1,5-dideoxy-1,5-imino-d-xylitol as pH-responsive inhibitors of β-glucocerebrosidase” (Medchemcomm, 2017)
Numbering of substitutions follows the chain as printed. The source made the active and inactive calls. The calls are words filed in the database; no cut-off is given here.

Experiments:
[1] = Inhibition of almond beta-glucosidase pre-incubated for 5 mins followed by p-nitrophenyl-beta-D-glucopyranoside substrate addition and measured after 30 mins by spectrophotometric assay; parameters: species or system Prunus dulcis
Summary of the method: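 Enzyme at 0.05 U mL⁻¹ with p-nitrophenyl-β-D-glucopyranoside, 0.7 mM final, in 100 mM sodium acetate, pH 5.0. IC50 values in μM are means of triple independent duplicate analyses.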

[2] = molecular target: T1, Beta-galactosidase (Bos taurus, UniProt Q58D55); assay: Inhibition of bovine liver beta-galactosidase pre-incubated for 5 mins followed by p-nitrophenyl-beta-D-galactopyranoside substrate addition and measured after 30 mins by spectrophotometric assay
T1 sequence (Q58D55 whole entry): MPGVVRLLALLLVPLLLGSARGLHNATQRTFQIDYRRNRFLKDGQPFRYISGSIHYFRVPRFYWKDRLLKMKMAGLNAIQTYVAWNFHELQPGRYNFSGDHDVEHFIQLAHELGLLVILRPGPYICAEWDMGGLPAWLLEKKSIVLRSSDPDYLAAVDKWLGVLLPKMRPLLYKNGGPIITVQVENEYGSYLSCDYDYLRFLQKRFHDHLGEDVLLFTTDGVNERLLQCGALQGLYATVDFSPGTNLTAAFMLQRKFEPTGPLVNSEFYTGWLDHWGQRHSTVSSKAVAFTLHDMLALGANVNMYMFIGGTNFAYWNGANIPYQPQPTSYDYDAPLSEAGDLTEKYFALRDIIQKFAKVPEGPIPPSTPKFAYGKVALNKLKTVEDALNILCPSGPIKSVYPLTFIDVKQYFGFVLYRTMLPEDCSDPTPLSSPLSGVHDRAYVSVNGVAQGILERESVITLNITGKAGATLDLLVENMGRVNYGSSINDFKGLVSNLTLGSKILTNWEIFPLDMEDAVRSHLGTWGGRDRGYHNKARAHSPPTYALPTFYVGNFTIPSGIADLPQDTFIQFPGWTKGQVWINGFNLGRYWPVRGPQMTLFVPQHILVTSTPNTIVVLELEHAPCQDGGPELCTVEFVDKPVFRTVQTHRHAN
Summary of the method: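 Enzyme at 0.05 U mL⁻¹; p-nitrophenyl-β-D-galactopyranoside substrate, 0.7 mM final, in 100 mM sodium phosphate buffer, pH 7.2. IC50 values in μM from triple independent duplicate analysis.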

[3] = Inhibition of yeast alpha-glucosidase pre-incubated for 5 mins followed by p-nitrophenyl-alpha-D-glucopyranoside substrate addition and measured after 30 mins by spectrophotometric assay; parameters: species or system Saccharomyces cerevisiae
Summary of the method: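 Enzyme at 0.05 U mL⁻¹; p-nitrophenyl-α-D-glucopyranoside substrate at 0.7 mM final in 100 mM sodium phosphate, pH 7.2. IC50 values in μM averaged from triple independent duplicate analysis.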

[4] = molecular target: Alpha-galactosidase (Coffea arabica, UniProt Q42656); assay: Inhibition of green coffee beans alpha-galactosidase pre-incubated for 5 mins followed by p-nitrophenyl-alpha-D-galactopyranoside substrate addition and measured after 30 mins by spectrophotometric assay
Chain of Alpha-galactosidase (Q42656 whole entry): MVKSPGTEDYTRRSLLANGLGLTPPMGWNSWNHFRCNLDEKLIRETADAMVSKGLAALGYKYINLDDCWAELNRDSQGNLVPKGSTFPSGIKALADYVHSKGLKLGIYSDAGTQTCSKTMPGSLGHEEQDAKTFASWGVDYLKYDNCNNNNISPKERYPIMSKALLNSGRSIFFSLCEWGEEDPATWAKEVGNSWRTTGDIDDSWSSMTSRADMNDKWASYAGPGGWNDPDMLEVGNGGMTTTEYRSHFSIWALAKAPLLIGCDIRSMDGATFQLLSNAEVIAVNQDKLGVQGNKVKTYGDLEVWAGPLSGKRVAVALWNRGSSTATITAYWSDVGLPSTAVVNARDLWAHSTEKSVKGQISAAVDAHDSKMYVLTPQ
Summary of the method: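 Enzyme at 0.05 U mL⁻¹ with p-nitrophenyl-α-D-galactopyranoside, 0.7 mM final, in sodium phosphate buffer (100 mM, pH 6.8). IC50 values in μM are averages of triple independent duplicate runs.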

[5] = Inhibition of Penicillium decumbens naringinase pre-incubated for 5 mins followed by p-nitrophenyl-beta-D-glucopyranoside substrate addition and measured after 30 mins by spectrophotometric assay
Summary of the method: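 Enzyme at 0.06 U mL⁻¹; substrate p-nitrophenyl-β-D-glucopyranoside at 0.7 mM final in 100 mM sodium acetate buffer, pH 5.0. IC50 values in μM, averaged from triple independent duplicate runs.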

[6] = test system: T2, Lysosomal acid glucosylceramidase (Homo sapiens), P04062 [N409S]; assay: Chaperone activity at GBA N370S mutant in Gaucher disease patient-derived fibroblasts assessed as restoration of enzyme activity at 1 to 10000 nM after 4 days by 4-methylumbelliferyl-beta-D-glucopyranoside substrate based fluorescence assay
T2 sequence (whole entry): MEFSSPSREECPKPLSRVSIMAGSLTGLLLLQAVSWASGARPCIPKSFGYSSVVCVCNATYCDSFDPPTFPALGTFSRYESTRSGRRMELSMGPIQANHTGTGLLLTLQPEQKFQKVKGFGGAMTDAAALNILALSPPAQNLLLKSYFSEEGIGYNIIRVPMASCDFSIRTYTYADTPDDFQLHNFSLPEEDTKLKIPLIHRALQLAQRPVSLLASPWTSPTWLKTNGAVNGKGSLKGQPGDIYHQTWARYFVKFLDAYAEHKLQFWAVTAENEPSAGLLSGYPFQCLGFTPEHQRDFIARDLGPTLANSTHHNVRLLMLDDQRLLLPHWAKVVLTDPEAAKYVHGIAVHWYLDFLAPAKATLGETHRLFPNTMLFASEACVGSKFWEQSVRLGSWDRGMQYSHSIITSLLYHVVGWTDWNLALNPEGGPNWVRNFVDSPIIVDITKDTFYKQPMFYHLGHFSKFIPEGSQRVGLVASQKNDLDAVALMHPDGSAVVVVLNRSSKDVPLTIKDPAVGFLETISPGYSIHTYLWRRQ

[7] = molecular target: T3, Galactocerebrosidase (Homo sapiens, UniProt P54803); assay: Inhibition of recombinant human GALC at pH 5.2 pre-incubated for 10 mins followed by 4-methylumbelliferyl-beta-D-galactopyranoside substrate addition and measured after 20 mins by fluorescence assay
T3 sequence (P54803 whole entry): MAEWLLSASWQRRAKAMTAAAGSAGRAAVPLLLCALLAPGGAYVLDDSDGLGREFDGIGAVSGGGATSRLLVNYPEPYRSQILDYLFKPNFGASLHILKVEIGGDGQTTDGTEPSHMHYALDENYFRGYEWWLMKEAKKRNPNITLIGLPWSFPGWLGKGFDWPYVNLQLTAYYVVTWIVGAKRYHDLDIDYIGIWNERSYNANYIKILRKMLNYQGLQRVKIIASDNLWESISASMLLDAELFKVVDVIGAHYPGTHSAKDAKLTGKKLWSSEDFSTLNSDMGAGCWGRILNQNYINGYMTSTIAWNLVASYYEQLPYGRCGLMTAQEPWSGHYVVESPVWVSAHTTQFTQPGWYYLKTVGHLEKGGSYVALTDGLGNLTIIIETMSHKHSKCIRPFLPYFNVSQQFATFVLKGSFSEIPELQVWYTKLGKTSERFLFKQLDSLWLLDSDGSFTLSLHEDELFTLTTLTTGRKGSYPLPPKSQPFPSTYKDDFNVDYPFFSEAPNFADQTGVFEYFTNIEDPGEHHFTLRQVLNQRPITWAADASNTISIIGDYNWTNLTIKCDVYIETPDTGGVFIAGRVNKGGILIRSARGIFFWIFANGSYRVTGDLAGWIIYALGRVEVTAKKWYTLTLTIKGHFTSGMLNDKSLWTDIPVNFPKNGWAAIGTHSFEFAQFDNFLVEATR
Summary of the method: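 Human recombinant enzyme assayed with 4-methylumbelliferyl-β-D-galactopyranoside substrate. IC50 values in μM, averaged from triple independent duplicate analysis.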

[8] = Drug degradation in aqueous solution at room temperature after 6 days; type: physicochemical; details: read-out: Drug degradation
[9] = molecular target: T4, Lysosomal acid glucosylceramidase (Homo sapiens, UniProt P04062); assay: Inhibition of recombinant human GBA pre-incubated for 30 mins followed by 4-methylumbelliferyl-beta-D-glucopyranoside substrate addition and measured after 10 mins using compound incubated at pH 7 buffer for 24 hrs prior to test by fluorescence assay
T4 sequence (P04062 whole entry): T2 sequence (whole entry) with S409N

[10] = molecular target: T4, Lysosomal acid glucosylceramidase; assay: Inhibition of recombinant human GBA pre-incubated for 30 mins followed by 4-methylumbelliferyl-beta-D-glucopyranoside substrate addition and measured after 10 mins using compound incubated at pH 5.2 for 24 hrs prior to test by fluorescence assay
[11] = test system: T5, Lysosomal acid glucosylceramidase (Homo sapiens), P04062 [L483P]; assay: Chaperone activity at GBA L444P mutant in Gaucher disease patient-derived fibroblasts assessed as restoration of enzyme activity at 1 to 10000 nM after 4 days by 4-methylumbelliferyl-beta-D-glucopyranoside substrate based fluorescence assay
T5 sequence (whole entry): T2 sequence (whole entry) with S409N, L483P

Structure (SMILES)	IC50 [1] [µM]	IC50 [2] [µM]	IC50 [3] [µM]	IC50 [4] [µM]	IC50 [5] [µM]	Activity [6]	IC50 [7] [µM]	degraded at 144 h [8] [%]	IC50 [9] [µM]	IC50 [10] [µM]	Activity [11]
CCCCOC1OCC(CNC(=N)N2C[C@@H](O)[C@H](O)[C@@H](O)C2)O1 (stereo partly drawn)	19.2	> 30	> 30	> 30	> 30	Active	> 30	< 3	2.56	> 30	–
OC[C@H]1CNC[C@@H](O)[C@@H]1O	–	–	–	–	–	Active	–	–	–	–	–
CCCCCCCCCN1C[C@H](O)[C@@H](O)[C@H](O)[C@H]1CO	> 30	> 30	> 30	> 30	0.085	–	> 30	–	–	–	–
CCCCCCCCOC1OCC(CNC(=N)N2C[C@@H](O)[C@H](O)[C@@H](O)C2)O1 (stereo partly drawn)	14.6	> 30	> 30	> 30	> 30	Active	> 30	< 3	0.025	> 30	inactive
